Laboratory results reported in ChEMBL document CHEMBL4627400, “Discovery of Dihydropyrrolo[1,2-a]pyrazin-3(4H)-one-Based Second-Generation GluN2C- and GluN2D-Selective Positive Allosteric Modulators (PAMs) of the N-Methyl-d-Aspartate (NMDA) Receptor” (J Med Chem, 2020).

molecular target: Ionotropic glutamate receptor NMDA 1/2D (Rattus norvegicus) (UniProt P35439+Q62645); assay: Positive allosteric modulation of recombinant rat GluN1a/GluN2D receptor expressed in Xenopus laevis oocytes assessed as increase in glycine/L-glutamate-induced channel current at 30 uM by two-electrode voltage clamp method relative to control; type: cell-based
Outline: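 Oocytes expressing rat GluN1/GluN2C or GluN2D, held at −40 mV in HEPES-buffered Ba2+ solution, pH 7.4, 23 °C. […] Current given as percent of agonist-alone response. […] Doubling concentration is the concentration giving 2-fold response; reported as […] log. 6–19 oocytes from 2–3 frogs.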

SMILES	%max [%]
COc1ccc(OCC2c3ccc(OC(C)C)cc3CC(=O)N2Cc2cccc(C(F)(F)F)c2)cc1 (stereo unspecified)	310
COc1cc2c(cc1OC)C(COc1cccnc1)N(C(=O)c1cccc(C(F)(F)F)c1)CC2 (stereo unspecified)	88
COc1cc2c(cc1OC)C(COc1ncccn1)N(C(=O)c1cccc(C(F)(F)F)c1)CC2 (stereo unspecified)	95
COc1ccc(OCC2c3cnn(C)c3CCN2C(=O)c2cccc(Cl)c2)cc1 (stereo unspecified)	220
COc1ccc(OCC2c3ccsc3CCN2C(=S)c2cccc(Cl)c2)cc1 (stereo unspecified)	94
COc1ccc(OCC2c3ccc(OC)cc3CC(=O)N2CCCN(C)C)cc1 (stereo unspecified)	96
COCCOCCN1C(=O)Cc2cc(OC)ccc2C1COc1ccc(OC)cc1 (stereo unspecified)	100
COc1ccc(OCC2c3cc(OC)c(OC)cc3CC(=O)N2Cc2cccc(Cl)c2)cc1 (stereo unspecified)	340
COc1ccc(OCC2c3ccc(OC)cc3CC(=O)N2CCc2c[nH]c3ccccc23)cc1 (stereo unspecified)	85
COc1ccc(OCC2c3ccc(OC(C)C)cc3CC(=O)N2Cc2cccc(Cl)c2)cc1 (stereo unspecified)	370

molecular target: Glutamate NMDA receptor; Grin1/Grin2a (Rattus norvegicus, UniProt P35439+Q00959); assay: Positive allosteric modulation of recombinant rat GluN1a/GluN2A receptor expressed in Xenopus laevis oocytes assessed as increase in glycine/L-glutamate-induced channel current at 10 to 30 uM by two-electrode voltage clamp method relative to control; type: cell-based
Outline: (§1)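 TEVC at −40 mV, 23 °C, in 90 NaCl/1 KCl/0.5 BaCl/0.005 EDTA/10 HEPES (mM), pH 7.4. Oocytes expressed rat GluN1/GluN2A or GluN1/GluN2B. […] Some GluN2A oocytes were BAPTA-loaded. 4–17 oocytes from 1–3 frogs.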

Glutamate NMDA receptor; Grin1/Grin2a, sequence (Q00959 whole entry, other chains not shown): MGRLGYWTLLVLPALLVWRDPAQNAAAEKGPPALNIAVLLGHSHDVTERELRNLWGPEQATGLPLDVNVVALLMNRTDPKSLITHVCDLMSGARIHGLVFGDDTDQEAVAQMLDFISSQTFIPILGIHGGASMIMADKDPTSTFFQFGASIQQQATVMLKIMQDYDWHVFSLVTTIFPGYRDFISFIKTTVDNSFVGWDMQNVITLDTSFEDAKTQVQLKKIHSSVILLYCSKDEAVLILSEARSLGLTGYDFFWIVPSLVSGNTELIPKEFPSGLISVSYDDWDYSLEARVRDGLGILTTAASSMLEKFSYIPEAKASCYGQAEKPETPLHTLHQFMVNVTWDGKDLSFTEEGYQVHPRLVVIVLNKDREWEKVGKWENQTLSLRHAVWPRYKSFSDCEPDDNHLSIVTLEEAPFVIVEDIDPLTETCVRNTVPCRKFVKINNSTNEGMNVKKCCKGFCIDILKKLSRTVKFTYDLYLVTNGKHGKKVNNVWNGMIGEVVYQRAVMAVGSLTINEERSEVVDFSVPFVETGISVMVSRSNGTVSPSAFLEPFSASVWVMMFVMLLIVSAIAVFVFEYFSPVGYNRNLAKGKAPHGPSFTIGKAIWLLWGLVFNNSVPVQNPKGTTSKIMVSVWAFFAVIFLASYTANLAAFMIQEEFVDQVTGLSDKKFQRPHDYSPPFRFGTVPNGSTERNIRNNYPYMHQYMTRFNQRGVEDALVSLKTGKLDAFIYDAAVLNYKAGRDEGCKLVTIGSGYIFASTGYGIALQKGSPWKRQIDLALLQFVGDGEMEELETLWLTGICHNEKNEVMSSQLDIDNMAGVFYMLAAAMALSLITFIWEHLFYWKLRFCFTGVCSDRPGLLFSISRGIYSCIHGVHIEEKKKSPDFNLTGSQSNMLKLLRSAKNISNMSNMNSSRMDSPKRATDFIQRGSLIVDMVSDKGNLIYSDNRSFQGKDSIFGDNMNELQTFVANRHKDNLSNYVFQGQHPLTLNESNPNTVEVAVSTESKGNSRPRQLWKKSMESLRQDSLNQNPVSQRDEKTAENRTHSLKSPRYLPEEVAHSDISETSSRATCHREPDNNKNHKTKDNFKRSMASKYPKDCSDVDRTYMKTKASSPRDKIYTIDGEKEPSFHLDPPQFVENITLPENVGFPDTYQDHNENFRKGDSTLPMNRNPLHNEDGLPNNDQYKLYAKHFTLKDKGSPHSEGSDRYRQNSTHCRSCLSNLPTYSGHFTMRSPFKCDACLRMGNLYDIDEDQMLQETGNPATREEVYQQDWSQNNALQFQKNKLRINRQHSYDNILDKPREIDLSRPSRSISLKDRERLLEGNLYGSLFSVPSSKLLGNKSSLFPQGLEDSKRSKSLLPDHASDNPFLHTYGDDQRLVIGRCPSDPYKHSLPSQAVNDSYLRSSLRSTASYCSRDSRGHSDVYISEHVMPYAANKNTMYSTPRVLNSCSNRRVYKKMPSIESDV

SMILES	Activity
COc1ccc(OCC2c3ccc(OC(C)C)cc3CC(=O)N2Cc2cccc(C(F)(F)F)c2)cc1 (stereo unspecified)	Not Active
COc1cc2c(cc1OC)C(COc1cccnc1)N(C(=O)c1cccc(C(F)(F)F)c1)CC2 (stereo unspecified)	Not Active
COc1cc2c(cc1OC)C(COc1ncccn1)N(C(=O)c1cccc(C(F)(F)F)c1)CC2 (stereo unspecified)	Not Active
COc1ccc(OCC2c3cnn(C)c3CCN2C(=O)c2cccc(Cl)c2)cc1 (stereo unspecified)	Not Active
COc1ccc(OCC2c3ccsc3CCN2C(=S)c2cccc(Cl)c2)cc1 (stereo unspecified)	Not Active
COc1ccc(OCC2c3ccc(OC)cc3CC(=O)N2CCCN(C)C)cc1 (stereo unspecified)	Not Active
COCCOCCN1C(=O)Cc2cc(OC)ccc2C1COc1ccc(OC)cc1 (stereo unspecified)	Not Active
COc1ccc(OCC2c3cc(OC)c(OC)cc3CC(=O)N2Cc2cccc(Cl)c2)cc1 (stereo unspecified)	Not Active
COc1ccc(OCC2c3ccc(OC)cc3CC(=O)N2CCc2c[nH]c3ccccc23)cc1 (stereo unspecified)	Not Active
COc1ccc(OCC2c3ccc(OC(C)C)cc3CC(=O)N2Cc2cccc(Cl)c2)cc1 (stereo unspecified)	Not Active

molecular target: Glutamate NMDA receptor; Grin1/Grin2c (Rattus norvegicus) (UniProt P35439+Q00961); assay: Positive allosteric modulation of recombinant rat GluN1a/GluN2C receptor expressed in Xenopus laevis oocytes assessed as increase in glycine/L-glutamate-induced channel current at 30 uM by two-electrode voltage clamp method relative to control; type: cell-based
Outline: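 Oocytes expressing rat GluN1/GluN2C or GluN2D, held at −40 mV in HEPES-buffered Ba2+ solution, pH 7.4, 23 °C. Current given as percent of agonist-alone response. Doubling concentration is the concentration giving 2-fold response; reported as […] log. 6–19 oocytes from 2–3 frogs.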

SMILES	%max [%]
COc1ccc(OCC2c3ccc(OC(C)C)cc3CC(=O)N2Cc2cccc(C(F)(F)F)c2)cc1 (stereo unspecified)	280
COc1cc2c(cc1OC)C(COc1cccnc1)N(C(=O)c1cccc(C(F)(F)F)c1)CC2 (stereo unspecified)	90
COc1cc2c(cc1OC)C(COc1ncccn1)N(C(=O)c1cccc(C(F)(F)F)c1)CC2 (stereo unspecified)	97
COc1ccc(OCC2c3cnn(C)c3CCN2C(=O)c2cccc(Cl)c2)cc1 (stereo unspecified)	210
COc1ccc(OCC2c3ccsc3CCN2C(=S)c2cccc(Cl)c2)cc1 (stereo unspecified)	97
COc1ccc(OCC2c3ccc(OC)cc3CC(=O)N2CCCN(C)C)cc1 (stereo unspecified)	110
COCCOCCN1C(=O)Cc2cc(OC)ccc2C1COc1ccc(OC)cc1 (stereo unspecified)	98
COc1ccc(OCC2c3cc(OC)c(OC)cc3CC(=O)N2Cc2cccc(Cl)c2)cc1 (stereo unspecified)	270
COc1ccc(OCC2c3ccc(OC)cc3CC(=O)N2CCc2c[nH]c3ccccc23)cc1 (stereo unspecified)	85
COc1ccc(OCC2c3ccc(OC(C)C)cc3CC(=O)N2Cc2cccc(Cl)c2)cc1 (stereo unspecified)	350

molecular target: Ionotropic glutamate receptor NMDA 1/2D (Rattus norvegicus, UniProt P35439+Q62645)

SMILES	EC50 [nM]
COc1ccc(OCC2c3ccc(OC(C)C)cc3CC(=O)N2Cc2cccc(C(F)(F)F)c2)cc1 (stereo unspecified)	631
COc1ccc(OCC2c3cc(OC)c(OC)cc3CC(=O)N2Cc2cccc(Cl)c2)cc1 (stereo unspecified)	10000
COc1ccc(OCC2c3ccc(OC(C)C)cc3CC(=O)N2Cc2cccc(Cl)c2)cc1 (stereo unspecified)	501

molecular target: Glutamate NMDA receptor; Grin1/Grin2b (Rattus norvegicus, UniProt P35439+Q00960); assay: Positive allosteric modulation of recombinant rat GluN1a/GluN2B receptor expressed in Xenopus laevis oocytes assessed as increase in glycine/L-glutamate-induced channel current at 10 to 30 uM by two-electrode voltage clamp method relative to control; type: cell-based; outline: as §1
Sequence (Q00960 whole entry, other chains not shown): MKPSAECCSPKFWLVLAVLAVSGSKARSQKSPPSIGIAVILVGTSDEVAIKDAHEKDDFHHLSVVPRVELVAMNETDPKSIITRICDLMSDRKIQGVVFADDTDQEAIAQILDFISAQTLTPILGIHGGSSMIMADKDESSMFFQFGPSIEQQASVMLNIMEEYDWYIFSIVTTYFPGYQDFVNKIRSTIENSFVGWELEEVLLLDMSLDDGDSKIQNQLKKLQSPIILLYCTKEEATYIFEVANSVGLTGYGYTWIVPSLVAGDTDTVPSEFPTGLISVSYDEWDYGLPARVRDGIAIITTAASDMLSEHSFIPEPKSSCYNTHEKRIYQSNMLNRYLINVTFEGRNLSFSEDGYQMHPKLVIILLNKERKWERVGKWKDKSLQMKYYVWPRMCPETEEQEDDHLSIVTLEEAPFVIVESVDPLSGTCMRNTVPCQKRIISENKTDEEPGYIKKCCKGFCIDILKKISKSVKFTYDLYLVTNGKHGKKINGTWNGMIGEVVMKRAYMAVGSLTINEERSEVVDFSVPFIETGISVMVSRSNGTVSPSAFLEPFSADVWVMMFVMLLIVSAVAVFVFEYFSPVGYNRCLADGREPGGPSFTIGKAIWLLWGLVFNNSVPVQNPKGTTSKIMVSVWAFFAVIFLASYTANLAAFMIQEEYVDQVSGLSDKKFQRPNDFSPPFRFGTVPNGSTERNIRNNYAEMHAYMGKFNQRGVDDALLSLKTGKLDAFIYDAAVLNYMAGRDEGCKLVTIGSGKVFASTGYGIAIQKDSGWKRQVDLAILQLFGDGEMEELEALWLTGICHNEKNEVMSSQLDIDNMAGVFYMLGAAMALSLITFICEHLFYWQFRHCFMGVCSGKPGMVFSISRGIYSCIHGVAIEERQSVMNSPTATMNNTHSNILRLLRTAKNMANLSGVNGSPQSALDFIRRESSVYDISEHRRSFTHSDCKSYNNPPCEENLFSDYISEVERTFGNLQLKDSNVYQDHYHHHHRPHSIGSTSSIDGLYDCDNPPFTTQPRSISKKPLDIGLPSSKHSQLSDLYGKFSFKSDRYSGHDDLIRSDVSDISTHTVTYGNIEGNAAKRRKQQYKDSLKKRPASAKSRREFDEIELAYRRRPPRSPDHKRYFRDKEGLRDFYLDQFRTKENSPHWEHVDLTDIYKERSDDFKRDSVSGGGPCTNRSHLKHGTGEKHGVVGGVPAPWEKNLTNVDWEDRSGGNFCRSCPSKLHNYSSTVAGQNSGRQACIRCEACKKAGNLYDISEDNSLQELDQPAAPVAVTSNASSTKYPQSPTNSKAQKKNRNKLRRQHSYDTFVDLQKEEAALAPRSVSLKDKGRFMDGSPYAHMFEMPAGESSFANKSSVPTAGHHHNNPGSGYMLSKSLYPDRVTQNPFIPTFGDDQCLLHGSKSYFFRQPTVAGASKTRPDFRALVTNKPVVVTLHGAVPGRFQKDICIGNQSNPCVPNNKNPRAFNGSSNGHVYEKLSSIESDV

SMILES	Activity
COc1ccc(OCC2c3ccc(OC(C)C)cc3CC(=O)N2Cc2cccc(C(F)(F)F)c2)cc1 (stereo unspecified)	Not Active
COc1cc2c(cc1OC)C(COc1cccnc1)N(C(=O)c1cccc(C(F)(F)F)c1)CC2 (stereo unspecified)	Not Active
COc1cc2c(cc1OC)C(COc1ncccn1)N(C(=O)c1cccc(C(F)(F)F)c1)CC2 (stereo unspecified)	Not Active
COc1ccc(OCC2c3cnn(C)c3CCN2C(=O)c2cccc(Cl)c2)cc1 (stereo unspecified)	Not Active
COc1ccc(OCC2c3ccsc3CCN2C(=S)c2cccc(Cl)c2)cc1 (stereo unspecified)	Not Active
COc1ccc(OCC2c3ccc(OC)cc3CC(=O)N2CCCN(C)C)cc1 (stereo unspecified)	Not Active
COCCOCCN1C(=O)Cc2cc(OC)ccc2C1COc1ccc(OC)cc1 (stereo unspecified)	Not Active
COc1ccc(OCC2c3cc(OC)c(OC)cc3CC(=O)N2Cc2cccc(Cl)c2)cc1 (stereo unspecified)	Not Active
COc1ccc(OCC2c3ccc(OC)cc3CC(=O)N2CCc2c[nH]c3ccccc23)cc1 (stereo unspecified)	Not Active
COc1ccc(OCC2c3ccc(OC(C)C)cc3CC(=O)N2Cc2cccc(Cl)c2)cc1 (stereo unspecified)	Not Active

molecular target: Glutamate NMDA receptor; Grin1/Grin2c (Rattus norvegicus, UniProt P35439+Q00961)

SMILES	EC50 [nM]
COc1ccc(OCC2c3ccc(OC(C)C)cc3CC(=O)N2Cc2cccc(C(F)(F)F)c2)cc1 (stereo unspecified)	398
COc1ccc(OCC2c3cc(OC)c(OC)cc3CC(=O)N2Cc2cccc(Cl)c2)cc1 (stereo unspecified)	5010
COc1ccc(OCC2c3ccc(OC(C)C)cc3CC(=O)N2Cc2cccc(Cl)c2)cc1 (stereo unspecified)	398
